From ChEMBL document CHEMBL1795294, “Modulation of the activity of histone acetyltransferases by long chain alkylidenemalonates (LoCAMs)” (Bioorg Med Chem, 2011) come the findings set out here.

The inhibition is the drop in the measured response relative to a control, in per cent. As a reminder, the IC50 is the midpoint of a concentration-inhibition curve. A lower IC50 goes with greater potency in that assay.

For series [1], the target named is Histone acetyltransferase KAT2B (Homo sapiens) (UniProt Q92831). The series can be described thus: Increase of human recombinant KAT2B acetylation activity using histone H4 peptide as substrate at 50 uM after 2 hrs. An outline of the steps: (§1)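 Human PCAF (200 ng) in KAT buffer with 10 µg histone H4 peptide (aa 2–24), 20 µM acetyl-CoA with 0.5 µCi/mL [3H]-acetyl-CoA, and compound at 50 µM final, 2 h at 37 °C. Spotted on P81 paper in triplicate, washed with TCA then acetone, scintillation counted. Activity given as % of untreated control (100%).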

Series [2] has as its system U-937. Description: Inhibition of histone acetyltransferase in human U937 cells assessed as increase of histone H3 acetylation level at 50 uM after 15 mins by Western blotting. It counts as cell-based. The gist of the method:
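U937 cells treated at 50 µM. Histones prepared by Triton extraction buffer lysis, then overnight 0.2 M HCl extraction at 4 °C, Bradford quantitation. Immunoblot with pan-acetyl-H3 antibody (1:1000), Ponceau Red staining as loading check.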
Background: Immunoblotting shows a protein as a band on a membrane.

The target in series [3] is CREB-binding protein (Homo sapiens) (UniProt Q92793). The series can be described thus: Inhibition of human recombinant KAT3A expressed in Escherichia coli BL21 using histone H4 peptide as substrate at 50 uM after 2 hrs relative to control. An outline of the steps: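 Recombinant CBP fragment (aa 1098–1877) from E. coli BL21, affinity purified. Spotted on P81 paper in triplicate, washed with TCA/acetone, scintillation DPM compared with negative control, expressed as %.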

In series [4] the test system is U-937. The series can be described thus: Induction of granulocytic differentiation in human U937 after […] using propidium iodide staining by FACS analysis. In kind it is functional, cell-based. (In general: A flow cytometer gives signals particle by particle.)
Series [5] concerns U-937. Description: Induction of apoptosis in human U937 cells at 25 uM after 30 hrs using annexin V/propidium iodide double-staining by FACS analysis. It counts as functional, cell-based. The gist of the method: (§2)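 U937 cells at 200,000 cells/mL, 37 °C, 5% CO2, exposed 30 h at 50 or 25 µM. Dose–response runs used 5–200 µM, with IC50 taken as the concentration giving 50% apoptosis. Annexin V/propidium iodide double staining, apoptotic subpopulations counted by FACS. Three independent experiments, mean ± SD.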

In series [6] the test system is U-937. Description: Cell cycle arrest in human U937 cells assessed as accumulation at S phase at 25 uM after 30 hrs using propidium iodide staining by flow cytometry. In kind it is functional, cell-based. An outline of the steps:
(§3)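 U937 cells kept at 200,000 cells/mL, 37 °C, 5% CO2, treated 30 h at 50 or 25 µM. Phase distribution by flow cytometry. Three independent experiments, mean ± SD.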

The target of series [7] is Histone deacetylase (Homo sapiens) (UniProt Q13547+O15379+Q9UBN7+Q92769+Q9UQL6+Q8WUI4+Q9BY41+Q96DB2+P56524+Q9UKV0+Q969S8). The series can be described thus: Inhibition of HDAC in human U937 cells at 50 uM after 15 mins by Western blotting. It counts as cell-based. The note with it: U-937.
Another series relates to MCF7. Description: Inhibition of histone acetyltransferase in human MCF7 cells assessed as increase of alpha-tubulin acetylation level at 15 and 30 uM after 15 mins by Western blotting.
The test system of series [8] is U-937. Description: Inhibition of histone acetyltransferase in human U937 cells assessed as inhibition of acetylation of histone H4 at K8 at 50 uM after 24 hrs by Western blotting. In kind it is cell-based. The gist of the method: (§4)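 U937 cells treated 24 h at 50 µM. Acid-extracted histones (Triton buffer lysis, then 0.2 M HCl overnight at 4 °C) immunoblotted with site-specific antibodies (H3K9/K14/K18/K56ac, H4K5/K8/K16ac, pan-acetyl H4; 1:1000). Loading checked by Ponceau Red staining, or by histone H1 for pan-acetyl H4.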

For series [9], the target named is Histone acetyltransferase KAT2B (Homo sapiens) (UniProt Q92831). Description: Inhibition of human recombinant KAT2B using histone H4 peptide as substrate at 50 uM after 2 hrs. The gist of the method: as §1
Series [10] relates to U-937. The series can be described thus: Inhibition of histone acetyltransferase in human U937 cells assessed as inhibition of acetylation of histone H3 at K9 at 50 uM after 24 hrs by Western blotting. It counts as cell-based. The gist of the method:
as §4

Series [11] deals with U-937. The series can be described thus: Inhibition of histone acetyltransferase in human U937 cells assessed as inhibition of acetylation of histone H3 at K14 at 50 uM after 24 hrs by Western blotting. In kind it is cell-based. The gist of the method:
as §4

The test system of series [12] is U-937. Description: Inhibition of histone acetyltransferase in human U937 cells assessed as inhibition of acetylation of histone H3 at K18 at 50 uM after 24 hrs by Western blotting. It counts as cell-based. An outline of the steps: as §4
Series [13] concerns U-937. Description: Inhibition of histone acetyltransferase in human U937 cells assessed as inhibition of acetylation of histone H3 at K56 at 50 uM after 24 hrs by Western blotting. In kind it is cell-based. An outline of the steps:
as §4

Series [14] deals with U-937. The series can be described thus: Inhibition of histone acetyltransferase in human U937 cells assessed as inhibition of acetylation of histone H4 at K16 at 50 uM after 24 hrs by Western blotting. In kind it is cell-based. An outline of the steps:
as §4

Series [15] concerns U-937. The series can be described thus: Inhibition of histone acetyltransferase in human U937 cells assessed as inhibition of acetylation of histone H4 at K5 at 50 uM after 24 hrs by Western blotting. In kind it is cell-based. The gist of the method:
as §4

The target of series [16] is Histone acetyltransferase p300 (Homo sapiens) (UniProt Q09472). The series can be described thus: Binding affinity to immobilized His6-tagged human full-length KAT3B expressed in Sf9 cells by surface plasmon resonance assay.
The subject of series [17] is U-937. The series can be described thus: Induction of apoptosis in human U937 cells at 50 uM after 30 hrs using annexin V/propidium iodide double-staining by FACS analysis. In kind it is functional. An outline of the steps: as §2
The next series deals with Albumin (Bos taurus, UniProt P02769). Description: Binding affinity to bovine serum albumin by surface plasmon resonance assay. To be noted: cattle. (In general: SPR reads the build-up and loss of mass on a sensor chip optically.)
The target of series [18] is Histone acetyltransferase p300 (Homo sapiens) (UniProt Q09472). Description: Binding affinity to His6-tagged immobilized human KAT3B catalytic domain expressed in Sf9 cells by surface plasmon resonance assay.
Series [19] has as its system U-937. The series can be described thus: Cell cycle arrest in human U937 cells assessed as accumulation at S phase at 50 uM after 30 hrs using propidium iodide staining by flow cytometry. It counts as functional, cell-based. An outline of the steps: as §3
Series [20] relates to U-937. The series can be described thus: Induction of apoptosis in human U937 cells after 30 hrs using annexin V/propidium iodide double-staining by FACS analysis. It counts as functional, cell-based. The note with it: U-937, 30 h. The gist of the method:
as §2

Calls of active or inactive are those of the source. The calls are words filed in the database; no cut-off is given here.

Histone acetyltransferase KAT2B (Homo sapiens), sequence (Q92831 whole entry, looked up, the tested form may be a part): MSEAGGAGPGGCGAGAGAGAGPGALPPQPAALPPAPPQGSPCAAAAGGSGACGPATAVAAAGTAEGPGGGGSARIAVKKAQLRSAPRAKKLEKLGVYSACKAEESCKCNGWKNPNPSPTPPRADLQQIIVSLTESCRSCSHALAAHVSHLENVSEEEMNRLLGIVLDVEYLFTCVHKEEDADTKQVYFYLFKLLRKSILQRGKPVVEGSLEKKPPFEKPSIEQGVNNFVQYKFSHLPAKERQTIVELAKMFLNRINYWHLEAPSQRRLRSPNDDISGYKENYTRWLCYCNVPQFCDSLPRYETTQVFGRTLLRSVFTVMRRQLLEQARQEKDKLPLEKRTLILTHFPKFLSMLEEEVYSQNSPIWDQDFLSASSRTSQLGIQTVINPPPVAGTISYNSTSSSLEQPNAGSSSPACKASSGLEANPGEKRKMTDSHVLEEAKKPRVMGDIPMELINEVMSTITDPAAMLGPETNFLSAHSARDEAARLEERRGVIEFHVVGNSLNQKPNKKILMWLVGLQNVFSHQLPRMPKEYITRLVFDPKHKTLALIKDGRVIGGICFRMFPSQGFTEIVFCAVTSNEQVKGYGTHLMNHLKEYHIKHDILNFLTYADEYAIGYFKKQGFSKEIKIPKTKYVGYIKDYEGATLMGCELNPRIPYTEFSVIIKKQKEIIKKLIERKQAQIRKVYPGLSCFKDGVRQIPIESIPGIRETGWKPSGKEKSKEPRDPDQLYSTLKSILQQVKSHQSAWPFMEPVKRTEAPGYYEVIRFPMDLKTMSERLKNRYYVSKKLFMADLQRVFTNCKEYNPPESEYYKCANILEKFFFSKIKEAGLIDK
Histone acetyltransferase p300 (Homo sapiens), sequence (Q09472 whole entry, the tested form may be a part): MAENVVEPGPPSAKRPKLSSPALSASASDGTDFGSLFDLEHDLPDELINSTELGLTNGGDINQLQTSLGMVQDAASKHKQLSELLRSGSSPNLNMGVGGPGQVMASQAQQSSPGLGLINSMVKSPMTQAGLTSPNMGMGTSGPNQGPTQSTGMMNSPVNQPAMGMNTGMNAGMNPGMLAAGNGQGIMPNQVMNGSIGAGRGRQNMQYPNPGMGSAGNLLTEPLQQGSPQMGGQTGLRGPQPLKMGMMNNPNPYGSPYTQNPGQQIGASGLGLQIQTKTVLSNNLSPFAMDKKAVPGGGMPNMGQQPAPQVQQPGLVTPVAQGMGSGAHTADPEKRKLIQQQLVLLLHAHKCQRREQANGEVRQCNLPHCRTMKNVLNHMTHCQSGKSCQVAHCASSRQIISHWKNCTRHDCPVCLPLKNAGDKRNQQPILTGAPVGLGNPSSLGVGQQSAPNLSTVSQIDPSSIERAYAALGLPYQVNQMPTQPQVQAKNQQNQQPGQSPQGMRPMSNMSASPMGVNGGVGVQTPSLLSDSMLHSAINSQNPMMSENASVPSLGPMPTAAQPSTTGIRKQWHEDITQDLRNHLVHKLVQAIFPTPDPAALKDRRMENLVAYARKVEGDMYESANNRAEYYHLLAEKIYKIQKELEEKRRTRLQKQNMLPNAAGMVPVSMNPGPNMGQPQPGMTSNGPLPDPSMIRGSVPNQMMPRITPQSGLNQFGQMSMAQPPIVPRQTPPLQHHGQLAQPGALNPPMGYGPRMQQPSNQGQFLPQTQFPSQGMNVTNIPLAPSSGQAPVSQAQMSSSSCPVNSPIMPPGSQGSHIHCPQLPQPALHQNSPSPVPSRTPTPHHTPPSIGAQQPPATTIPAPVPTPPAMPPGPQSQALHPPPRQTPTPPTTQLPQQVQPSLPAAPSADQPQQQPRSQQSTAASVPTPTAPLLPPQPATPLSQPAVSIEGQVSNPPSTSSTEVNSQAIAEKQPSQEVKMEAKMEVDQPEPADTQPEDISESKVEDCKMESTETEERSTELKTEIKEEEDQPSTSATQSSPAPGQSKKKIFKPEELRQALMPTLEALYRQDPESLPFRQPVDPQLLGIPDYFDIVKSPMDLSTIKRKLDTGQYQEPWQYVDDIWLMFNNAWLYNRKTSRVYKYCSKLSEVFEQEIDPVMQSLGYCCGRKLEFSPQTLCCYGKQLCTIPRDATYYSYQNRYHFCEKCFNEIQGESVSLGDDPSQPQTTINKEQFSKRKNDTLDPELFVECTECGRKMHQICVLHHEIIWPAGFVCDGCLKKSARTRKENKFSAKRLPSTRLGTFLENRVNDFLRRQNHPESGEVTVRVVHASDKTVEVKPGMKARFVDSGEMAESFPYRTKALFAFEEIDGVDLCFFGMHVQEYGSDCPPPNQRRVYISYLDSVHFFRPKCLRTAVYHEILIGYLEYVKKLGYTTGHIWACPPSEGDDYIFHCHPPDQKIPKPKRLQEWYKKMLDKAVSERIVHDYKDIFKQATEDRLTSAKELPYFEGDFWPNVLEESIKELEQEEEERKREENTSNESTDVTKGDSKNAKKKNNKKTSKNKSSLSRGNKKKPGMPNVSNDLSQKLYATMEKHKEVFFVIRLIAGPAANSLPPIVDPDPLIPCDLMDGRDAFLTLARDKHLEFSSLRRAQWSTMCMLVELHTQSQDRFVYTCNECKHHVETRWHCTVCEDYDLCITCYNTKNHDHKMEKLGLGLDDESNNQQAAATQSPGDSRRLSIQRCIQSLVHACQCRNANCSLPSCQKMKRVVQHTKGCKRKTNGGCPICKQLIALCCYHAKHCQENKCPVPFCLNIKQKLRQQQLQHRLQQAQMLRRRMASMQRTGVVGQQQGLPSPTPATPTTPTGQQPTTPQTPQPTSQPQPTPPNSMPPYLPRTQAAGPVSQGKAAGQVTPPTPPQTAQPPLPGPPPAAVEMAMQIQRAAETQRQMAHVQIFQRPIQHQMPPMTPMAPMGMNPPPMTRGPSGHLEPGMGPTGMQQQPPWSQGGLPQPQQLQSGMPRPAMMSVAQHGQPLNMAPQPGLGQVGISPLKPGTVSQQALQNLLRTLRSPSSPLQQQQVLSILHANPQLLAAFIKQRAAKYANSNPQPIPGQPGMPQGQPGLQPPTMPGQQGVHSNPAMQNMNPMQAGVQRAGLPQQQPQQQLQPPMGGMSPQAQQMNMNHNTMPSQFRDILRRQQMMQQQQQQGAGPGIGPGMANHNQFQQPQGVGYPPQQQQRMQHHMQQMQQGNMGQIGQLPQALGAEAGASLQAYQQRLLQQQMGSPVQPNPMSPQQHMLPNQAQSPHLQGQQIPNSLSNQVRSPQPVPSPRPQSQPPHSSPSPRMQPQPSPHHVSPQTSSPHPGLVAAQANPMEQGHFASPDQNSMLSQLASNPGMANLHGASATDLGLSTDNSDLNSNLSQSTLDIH
Albumin, sequence (P02769 whole entry, the tested form may be a part): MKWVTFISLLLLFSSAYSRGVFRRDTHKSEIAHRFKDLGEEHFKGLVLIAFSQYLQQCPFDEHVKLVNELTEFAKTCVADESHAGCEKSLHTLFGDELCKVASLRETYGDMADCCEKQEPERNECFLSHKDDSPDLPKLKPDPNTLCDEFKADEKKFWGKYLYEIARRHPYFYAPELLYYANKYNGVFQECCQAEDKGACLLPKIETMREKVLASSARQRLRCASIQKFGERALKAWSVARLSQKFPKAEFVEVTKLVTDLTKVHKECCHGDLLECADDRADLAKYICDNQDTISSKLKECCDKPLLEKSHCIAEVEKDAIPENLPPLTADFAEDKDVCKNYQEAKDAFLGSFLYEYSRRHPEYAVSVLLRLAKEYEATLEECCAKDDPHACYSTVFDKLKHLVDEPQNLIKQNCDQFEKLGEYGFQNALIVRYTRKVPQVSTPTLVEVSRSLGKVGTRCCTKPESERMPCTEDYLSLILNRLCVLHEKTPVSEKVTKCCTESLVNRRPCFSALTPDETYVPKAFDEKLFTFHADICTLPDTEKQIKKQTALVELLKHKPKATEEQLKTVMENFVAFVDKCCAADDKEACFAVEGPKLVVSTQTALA

Turning to `CCCCCCCCCCCCCCC(O)=C(C(=O)OCC)C(=O)OCC`, in [1], the result was Active. The inhibition entry (in the series with U-937 [2]; in [7]; in the series on MCF7) was “inactive” each time. Moreover, the inhibition in series [3] was determined as 52%. Moreover, the outcome with U-937 [4], with U-937 [5] and in the series with U-937 [6] was inactive.

Regarding `CCCCCCCCCCCCCCC(C)=C(C(=O)OCC)C(=O)OCC`, the inhibition entry (in the series with U-937 [2]; in series [7]; with MCF7) was “inactive” each time. In series [3], the inhibition result is “Active”. Further, the result with U-937 [4], in the series on U-937 [5] and with U-937 [6] was inactive.

As to `CCCCCCCCCCCCCCC(Cl)=C(C(=O)OCC)C(=O)OCC`, the result in [1] was Active. Further, the inhibition result (in the series on U-937 [2]; in series [7]; in the series with MCF7) was “inactive” each time. Further, in [3], the inhibition result was “Active”. The result with U-937 [4], in the series on U-937 [5] and with U-937 [6] was inactive.

As to `C=CC/C=C\C/C=C\CCCCCCCc1cccc(O)c1C(=O)O`, the inhibition in [3] was 62%.

Consider `CCCCCCCCCCCCC=C(C(=O)OCC)C(=O)OCC`, for which the inhibition entry (with U-937 [8]; in series [3]; in the series with U-937 [11]; in the series on U-937 [13]; with U-937 [14]; in the series on U-937 [15]) was “inactive” each time. In addition, the inhibition result (in series [9]; with U-937 [10]; with U-937 [12]) was “Active” throughout. The outcome in the series with U-937 [4], in the series with U-937 [5] and in the series with U-937 [6] was inactive.

In the case of `CCCCCCCCCCCCCCC(N)=C(C(=O)OCC)C(=O)OCC`, the outcome with U-937 [4], in the series on U-937 [5] and in the series with U-937 [6] was inactive.

As for `CCCCCCCCCCCCCCC=C(C(C)=O)C(C)=O`, the Activity entry in series [16] is “Dose-dependent effect”; on Albumin, “Not Active”. Also, the inhibition entry (in the series on U-937 [2]; in series [9]; in the series on U-937 [10]; in the series on U-937 [11]) was “Active” throughout. The inhibition result in the series with U-937 [8], in the series on U-937 [12], with U-937 [13], with MCF7, with U-937 [14] and in the series with U-937 [15] was “inactive” throughout. The outcome with U-937 [17] and with U-937 [19] was Active. Besides, the inhibition in [3] worked out at 79%. The result (with U-937 [4]; in [18]) was inactive.

As for `CCCCCCCCCCCCCC(C)=C(C(=O)OCC)C(=O)OCC`, the inhibition result (in the series on U-937 [2]; in series [7]; with MCF7) was “inactive” throughout. In series [3], the inhibition result is “Active”. Also, the result in the series on U-937 [4], in the series with U-937 [5] and in the series on U-937 [6] was inactive.

Regarding `CCCCCCCCCCCCCC(C(=O)OCC)C(=O)OCC`, the inhibition result (with U-937 [2]; in series [7]; in the series with MCF7) was “inactive” in each case. In addition, the inhibition result in [9] and in [3] was “Active” throughout. The outcome in the series with U-937 [4], with U-937 [5] and with U-937 [6] was inactive.

Turning to `CCCCCCCCCCCCCCCC1C(=O)OC(C)(C)OC1=O`, the inhibition entry (with U-937 [2]; in series [7]; with MCF7) was “inactive” in each case. For the same molecule, the inhibition entry in [9] and in series [3] was “Active” throughout. For the same molecule, the outcome with U-937 [4], with U-937 [5] and with U-937 [6] was inactive.

Consider `CCCCCCCCCCCCCCC=C1C(=O)OC(C)(C)OC1=O`, for which the inhibition entry (in the series on U-937 [2]; in series [7]; with MCF7) was “inactive” each time. For the same molecule, the inhibition entry in [9] and in [3] was “Active” in each case. For the same molecule, the result in the series on U-937 [4], in the series with U-937 [5] and in the series on U-937 [6] was inactive.

For the molecule `CCCCCCCCCCCCCCC(C(=O)OCC)C(=O)OCC`, the inhibition entry (with U-937 [2]; in series [7]; in the series with MCF7) was “inactive” each time. In addition, the inhibition entry in [3] is “Active”. Moreover, the outcome in the series with U-937 [4], with U-937 [5] and in the series on U-937 [6] was inactive.

With `CCCCCCCCCCCCCCCCC(O)=C(C(=O)OCC)C(=O)OCC`, the inhibition entry (with U-937 [2]; in series [7]; in the series with MCF7) was “inactive” each time. The inhibition result in series [3] was “Active”. The outcome in the series with U-937 [4], in the series with U-937 [5] and in the series with U-937 [6] was inactive.

Regarding `CCCCCCCCCCC=C(C(=O)OCC)C(=O)OCC`, the Activity entry in [16] is “Dose-dependent effect”; in the series with U-937 [17], 25.4%; on Albumin, “Not Active”. For the same molecule, the inhibition result (in the series on U-937 [2]; in series [9]; with U-937 [10]; in [3]; in the series with U-937 [11]; in the series with U-937 [12]) was “Active” in each case. The inhibition result in the series with U-937 [13], with U-937 [14] and with U-937 [15] was “Active” throughout. The inhibition result in the series on U-937 [8] and in the series on MCF7 was “inactive” in each case. Further, the result (with U-937 [4]; in series [18]) was inactive. The IC50 with U-937 [20] is 156 µM. Besides, the outcome in the series on U-937 [19] was Active.

Consider `CCCCCCCCCCCCCCCC(C(=O)OCC)C(=O)OCC`, for which the inhibition result (in the series with U-937 [2]; in [7]; in the series on MCF7) was “inactive” throughout. Besides, in [3], the inhibition entry is “Active”. The result in the series with U-937 [4], with U-937 [5] and in the series with U-937 [6] was inactive.
